From ChEMBL document CHEMBL1121928, “Pyrazolo[3,4-d]pyrimidine ribonucleosides as anticoccidials. 1. Synthesis and activity of some nucleosides of purines and 4-(alkylthio)pyrazolo[3,4-d]pyrimidines” (J Med Chem, 1982)

Legend:
Eimeria tenella = assay: Inhibition Eimeria tenella growth; format: functional; settings: read-out: MEC
Method in brief: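 E. tenella (Weybridge strain) grown in vitro in embryonic chick liver cells. Toxicity to the host liver cells was scored in the same culture system.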

Gallus gallus [1] = organism: Gallus gallus; assay: Number of chicks cleared of Eimeria tenella lesions out of a group of 5 when given in a diet of 400 ppm; format: functional
Method in brief: (§1)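 One-week-old chicks were given a simultaneous infection of E. tenella (Weybridge strain) and E. acervulina (Ongar strain). Infection took place 1 day after medication began. Compound was mixed into the diet and fed ad libitum until the end of the test.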

Gallus gallus [2] = organism: Gallus gallus; assay: Number of chicks cleared of eimeria tenella lesions out of a group of 5 when given in the diet at 200 ppm; format: functional
Method in brief: (§2)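 One-week-old chicks infected with E. tenella (Weybridge strain) together with E. acervulina (Ongar strain) one day after medication began. Compound mixed into the diet and fed ad libitum until the end of the test.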

Gallus gallus [3] = organism: Gallus gallus; assay: Number of chicks cleared of eimeria tenella lesions out of a group of 5 when given in the diet at 25 p.p.m.; format: functional; method in brief: as §1
Gallus gallus [4] = organism: Gallus gallus; assay: Number of chicks cleared of eimeria tenella lesions out of a group of 5 when given in the diet at 50 p.p.m.; format: functional; method in brief: as §1
Gallus gallus [5] = organism: Gallus gallus; assay: Number of chicks cleared of eimeria tenella lesions out of a group of 5 when given in the diet at 100 ppm; format: functional; method in brief: as §1
Gallus gallus [6] = organism: Gallus gallus; assay: Number of chicks cleared of eimeria tenella lesions out of a group of 5 when given in the diet at 400 p.p.m.; format: functional; method in brief: as §1
Gallus gallus [7] = organism: Gallus gallus; assay: Number of chicks cleared of eimeria tenella lesions out of a group of 5 when given in the diet at 200 p.p.m.; format: functional; method in brief: as §1
Gallus gallus [8] = organism: Gallus gallus; assay: Number of chicks out of a group of five that died due to toxicity when given in the diet at 100 ppm; format: organism-based; settings: chicken, in vivo, po; method in brief: as §2
Gallus gallus [9] = organism: Gallus gallus; assay: Number of chicks out of a group of five that died due to toxicity when given in the diet at 400 ppm; format: organism-based; settings: chicken, in vivo, po; method in brief: as §2
Gallus gallus [10] = organism: Gallus gallus; assay: Number of chicks cleared of eimeria tenella lesions out of a group of 5 when given in the diet at 100 p.p.m.; format: functional; method in brief: as §1
Gallus gallus [11] = organism: Gallus gallus; assay: Number of chicks out of a group of five that died due to toxicity when given in the diet at 200 ppm; format: organism-based; settings: chicken, in vivo, po; method in brief: as §2
Gallus gallus [12] = organism: Gallus gallus; assay: Number of chicks cleared of eimeria tenella lesions out of a group of 5 when given in the diet at 400 ppm; format: functional; method in brief: as §1

CSc1ncnc2c1ncn2[C@@H]1O[C@H](CO)[C@@H](O)[C@@H]1O
minimal effective concentration (Eimeria tenella): > 20 µg/mL

CCCCCSc1[nH]cnc2nncc1-2
minimal effective concentration (Eimeria tenella): 5 µg/mL

OC[C@H]1O[C@@H](n2cnc3c(S)ncnc32)[C@H](O)[C@@H]1O [THIOINOSINE]
minimal effective concentration (Eimeria tenella): > 20 µg/mL

CSc1ncnc2c1ncn2[C@H]1C[C@H](O)[C@@H](CO)O1
minimal effective concentration (Eimeria tenella): 50 µg/mL

CSc1nc(SC)c2ncn(C3O[C@H](CO)[C@@H](O)[C@H]3O)c2n1 (stereo partly specified)
minimal effective concentration (Eimeria tenella): > 50 µg/mL

CSc1ncnc2c1ncn2[C@@H]1O[C@H](CO)[C@@H](O)[C@H]1O
minimal effective concentration (Eimeria tenella): 0.31 µg/mL

Sc1ncnc2nc[nH]c12 [MERCAPTOPURINE ANHYDROUS]
minimal effective concentration (Eimeria tenella): > 20 µg/mL

CSc1ncnc2c1nnn2[C@@H]1O[C@H](CO)[C@@H](O)[C@H]1O
minimal effective concentration (Eimeria tenella): 1.25 µg/mL

CCSc1[nH]cnc2nncc1-2
No. of chicks (Gallus gallus [1]): 0

CCCCCSc1ncnc2c1cnn2C1O[C@H](CO)[C@@H](O)[C@H]1O (stereo partly specified)
minimal effective concentration (Eimeria tenella): 0.31 µg/mL
No. of chicks (Gallus gallus [2]): 5
No. of chicks (Gallus gallus [3]): 0
No. of chicks (Gallus gallus [4]): 0
No. of chicks (Gallus gallus [5]): 3

CC(C)Sc1ncnc2c1cnn2C1O[C@H](CO)[C@@H](O)[C@H]1O (stereo partly specified)
minimal effective concentration (Eimeria tenella): 0.019 µg/mL
No. of chicks (Gallus gallus [6]): 0

CSc1nc(N)nc2c1ncn2[C@@H]1O[C@H](CO)[C@@H](O)[C@H]1O
minimal effective concentration (Eimeria tenella): 50 µg/mL

OC[C@H]1OC(n2ncc3c(SC4CCCC4)ncnc32)[C@H](O)[C@@H]1O (stereo partly specified)
minimal effective concentration (Eimeria tenella): 5 µg/mL
No. of chicks (Gallus gallus [2]): 1

CCCCCCCSc1ncnc2c1cnn2C1O[C@H](CO)[C@@H](O)[C@H]1O (stereo partly specified)
minimal effective concentration (Eimeria tenella): 0.31 µg/mL
No. of chicks (Gallus gallus [7]): 1

Nc1nc(=S)c2ncn([C@@H]3O[C@H](CO)[C@@H](O)[C@H]3O)c2[nH]1 [THIOGUANOSINE]
minimal effective concentration (Eimeria tenella): > 50 µg/mL

C=CCSc1ncnc2c1cnn2C1O[C@H](CO)[C@@H](O)[C@H]1O (stereo partly specified)
minimal effective concentration (Eimeria tenella): 0.019 µg/mL
No. of chicks (Gallus gallus [2]): 5
No. of chicks (Gallus gallus [3]): 1
No. of chicks (Gallus gallus [4]): 2
No. of chicks (Gallus gallus [5]): 5

CCCCCSc1ncnc2c1ncn2C1O[C@H](CO)[C@@H](O)[C@H]1O (stereo partly specified)
minimal effective concentration (Eimeria tenella): > 50 µg/mL

CCCCSc1ncnc2c1cnn2C1O[C@H](CO)[C@@H](O)[C@H]1O (stereo partly specified)
minimal effective concentration (Eimeria tenella): 0.019 µg/mL
No. of chicks (Gallus gallus [2]): 5
No. of chicks (Gallus gallus [3]): 0
No. of chicks (Gallus gallus [4]): 0
No. of chicks (Gallus gallus [5]): 1

CCSc1ncnc2c1ncn2[C@@H]1O[C@H](CO)[C@@H](O)[C@H]1O
minimal effective concentration (Eimeria tenella): 1.25 µg/mL

CCSc1[nH]cnc2ncnc1-2
minimal effective concentration (Eimeria tenella): > 20 µg/mL

CCCCCCSc1ncnc2c1cnn2C1O[C@H](CO)[C@@H](O)[C@H]1O (stereo partly specified)
minimal effective concentration (Eimeria tenella): 0.019 µg/mL
No. of chicks (Gallus gallus [2]): 5
No. of chicks (Gallus gallus [3]): 0
No. of chicks (Gallus gallus [4]): 0
No. of chicks (Gallus gallus [5]): 2

C/C=C/CSc1ncnc2c1cnn2C1O[C@H](CO)[C@@H](O)[C@H]1O (stereo partly specified)
minimal effective concentration (Eimeria tenella): 0.019 µg/mL
No. of chicks (Gallus gallus [2]): 5
No. of chicks (Gallus gallus [3]): 0
No. of chicks (Gallus gallus [4]): 0
No. of chicks (Gallus gallus [5]): 4

OC[C@H]1OC(n2ncc3c(S)ncnc32)[C@H](O)[C@@H]1O (stereo partly specified)
minimal effective concentration (Eimeria tenella): 0.31 µg/mL
No. of chicks (Gallus gallus [7]): 2

CSc1[nH]cnc2nncc1-2
minimal effective concentration (Eimeria tenella): 20 µg/mL

CSc1ncnc2c1cnn2C1O[C@H](CO)[C@@H](O)[C@H]1O (stereo partly specified)
minimal effective concentration (Eimeria tenella): 0.03 µg/mL
No. of chicks (Gallus gallus [6]): 1
No. of chicks (Gallus gallus [8]): 1
No. of chicks (Gallus gallus [9]): 4
No. of chicks (Gallus gallus [3]): 0
No. of chicks (Gallus gallus [4]): 2
No. of chicks (Gallus gallus [7]): 3
No. of chicks (Gallus gallus [10]): 2
No. of chicks (Gallus gallus [11]): 2

CC(=O)CSc1ncnc2c1cnn2C1O[C@H](CO)[C@@H](O)[C@H]1O (stereo partly specified)
minimal effective concentration (Eimeria tenella): > 20 µg/mL
No. of chicks (Gallus gallus [2]): 0

CCOP(=O)(CCSc1ncnc2c1cnn2C1O[C@H](CO)[C@@H](O)[C@H]1O)OCC (stereo partly specified)
minimal effective concentration (Eimeria tenella): 5 µg/mL
No. of chicks (Gallus gallus [2]): 1

CSc1nccc2c1ncn2C1O[C@H](CO)[C@@H](O)[C@H]1O (stereo partly specified)
minimal effective concentration (Eimeria tenella): > 20 µg/mL

OC[C@H]1OC(n2ncc3cncnc32)[C@H](O)[C@@H]1O (stereo partly specified)
minimal effective concentration (Eimeria tenella): 1.3 µg/mL
No. of chicks (Gallus gallus [7]): 1

CSc1nc(C)nc2c1ncn2C1O[C@H](CO)[C@@H](O)[C@H]1O (stereo partly specified)
minimal effective concentration (Eimeria tenella): > 25 µg/mL

CCCCCSc1ncnc2[nH]cnc12
minimal effective concentration (Eimeria tenella): 20 µg/mL

Sc1ncnc2[nH]ncc12 [TISOPURINE]
No. of chicks (Gallus gallus [12]): 0
minimal effective concentration (Eimeria tenella): > 20 µg/mL

CCSc1ncnc2c1cnn2C1O[C@H](CO)[C@@H](O)[C@H]1O (stereo partly specified)
minimal effective concentration (Eimeria tenella): 0.31 µg/mL
No. of chicks (Gallus gallus [3]): 2
No. of chicks (Gallus gallus [4]): 5
No. of chicks (Gallus gallus [7]): 5
No. of chicks (Gallus gallus [10]): 5

CCCSc1ncnc2c1cnn2C1O[C@H](CO)[C@@H](O)[C@H]1O (stereo partly specified)
minimal effective concentration (Eimeria tenella): 0.019 µg/mL
No. of chicks (Gallus gallus [3]): 0
No. of chicks (Gallus gallus [4]): 0
No. of chicks (Gallus gallus [7]): 4
No. of chicks (Gallus gallus [10]): 1

COC(=O)CSc1ncnc2c1cnn2C1O[C@H](CO)[C@@H](O)[C@H]1O (stereo partly specified)
minimal effective concentration (Eimeria tenella): 20 µg/mL
No. of chicks (Gallus gallus [2]): 0

CSc1ncnc2[nH]cnc12
minimal effective concentration (Eimeria tenella): > 20 µg/mL
